Data set [1] is filed under the species Homo sapiens. Briefly: Selectivity for human NET over human DAT. In short, it runs like this:
(§1)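 Competition binding in stably transfected cells expressing human transporters: NET vs [3H]nisoxetine and SERT vs [3H]citalopram in HEK-293 cells; DAT vs [125I]RTI-55 in canine kidney cells. Ki as geometric mean of at least three experiments in triplicate; selectivity as ratio of SERT or DAT Ki to NET Ki.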

The species entered for data set [2] is Homo sapiens. Briefly: Selectivity for human NET over human SERT. In short, it runs like this: as §1
A short description of data set [3]: Lipophilicity, log P at pH 7.4. It counts as physicochemical. The following applies: buffer. A digest of the protocol: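 Radiotracer (~5–10 μCi) in 2 mL 1-octanol plus 2 mL 0.02 M sodium phosphate buffer, pH 7.4. Vortexed 10 min at room temperature, centrifuged 5 min. 0.5 mL of each layer gamma-counted and decay corrected. log P = log(octanol counts/buffer counts), done three times and averaged.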

Data set [4] has as its target Sodium-dependent noradrenaline transporter (Homo sapiens, UniProt P23975). Description: Displacement of [3H]nisoxetine from human NET receptor expressed in HEK293 cells. The format is cell-based.
Data set [5] has as its target Sodium-dependent dopamine transporter (Homo sapiens, UniProt Q01959). Briefly: Displacement of [125I]RTI-55 from human DAT receptor expressed in canine kidney cells. The format is cell-based. A digest of the protocol: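 Competition binding against [¹²⁵I]RTI-55 in canine kidney cells stably transfected with human DAT. Ki in nM, geometric mean ± SD of at least three separate experiments, each run in triplicate.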

Data set [6] deals with Sodium-dependent serotonin transporter (Homo sapiens, UniProt P31645). Briefly: Displacement of [3H]citalopram from human SERT receptor expressed in HEK293 cells. The format is cell-based. In short, it runs like this:
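Competition binding against [³H]citalopram in HEK-293 cells stably transfected with human SERT. Ki in nM, geometric mean ± SD of at least three separate experiments, each run in triplicate.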

pKi: −log10 of the molar value.

Here are results for two molecules from ChEMBL document CHEMBL1139340, “Synthesis, radiosynthesis, and biological evaluation of carbon-11 and fluorine-18 labeled reboxetine analogues: potential positron emission tomography radioligands for in vivo imaging of the norepinephrine transporter” (J Med Chem, 2009).

Chain of Sodium-dependent dopamine transporter (Q01959 whole entry): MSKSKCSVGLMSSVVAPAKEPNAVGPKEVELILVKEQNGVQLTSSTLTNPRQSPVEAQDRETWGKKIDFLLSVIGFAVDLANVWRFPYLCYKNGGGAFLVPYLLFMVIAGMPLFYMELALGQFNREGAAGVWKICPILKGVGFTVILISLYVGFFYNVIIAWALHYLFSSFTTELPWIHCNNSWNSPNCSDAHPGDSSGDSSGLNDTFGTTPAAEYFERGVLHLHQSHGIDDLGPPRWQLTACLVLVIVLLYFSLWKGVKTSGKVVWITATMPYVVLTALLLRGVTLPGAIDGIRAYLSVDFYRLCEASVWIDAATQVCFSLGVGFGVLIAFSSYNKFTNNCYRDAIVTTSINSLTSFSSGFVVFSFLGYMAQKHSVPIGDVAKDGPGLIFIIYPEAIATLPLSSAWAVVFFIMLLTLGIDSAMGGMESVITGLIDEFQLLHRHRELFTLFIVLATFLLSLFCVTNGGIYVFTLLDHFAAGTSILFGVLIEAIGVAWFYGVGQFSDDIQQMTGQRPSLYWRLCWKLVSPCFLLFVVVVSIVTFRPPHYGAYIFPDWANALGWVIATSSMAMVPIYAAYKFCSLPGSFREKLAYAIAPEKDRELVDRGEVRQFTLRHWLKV
Chain of Sodium-dependent serotonin transporter (P31645 whole entry): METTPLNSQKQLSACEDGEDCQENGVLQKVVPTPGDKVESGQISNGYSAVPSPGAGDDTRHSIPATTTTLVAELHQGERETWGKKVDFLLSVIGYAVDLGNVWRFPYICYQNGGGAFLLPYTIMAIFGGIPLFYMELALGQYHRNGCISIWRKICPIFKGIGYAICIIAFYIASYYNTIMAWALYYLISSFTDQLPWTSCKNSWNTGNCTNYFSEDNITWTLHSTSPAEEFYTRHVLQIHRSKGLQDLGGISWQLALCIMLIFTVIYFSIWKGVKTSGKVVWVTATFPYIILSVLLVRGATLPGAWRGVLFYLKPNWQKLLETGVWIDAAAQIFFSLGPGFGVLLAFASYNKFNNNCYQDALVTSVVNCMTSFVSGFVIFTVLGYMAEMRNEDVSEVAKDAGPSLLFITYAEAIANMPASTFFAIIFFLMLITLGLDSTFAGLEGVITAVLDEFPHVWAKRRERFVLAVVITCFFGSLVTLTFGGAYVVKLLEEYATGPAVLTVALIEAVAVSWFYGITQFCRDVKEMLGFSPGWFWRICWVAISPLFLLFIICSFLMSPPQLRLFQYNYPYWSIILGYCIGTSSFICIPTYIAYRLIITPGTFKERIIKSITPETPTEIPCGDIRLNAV
Chain of Sodium-dependent noradrenaline transporter (P23975 whole entry): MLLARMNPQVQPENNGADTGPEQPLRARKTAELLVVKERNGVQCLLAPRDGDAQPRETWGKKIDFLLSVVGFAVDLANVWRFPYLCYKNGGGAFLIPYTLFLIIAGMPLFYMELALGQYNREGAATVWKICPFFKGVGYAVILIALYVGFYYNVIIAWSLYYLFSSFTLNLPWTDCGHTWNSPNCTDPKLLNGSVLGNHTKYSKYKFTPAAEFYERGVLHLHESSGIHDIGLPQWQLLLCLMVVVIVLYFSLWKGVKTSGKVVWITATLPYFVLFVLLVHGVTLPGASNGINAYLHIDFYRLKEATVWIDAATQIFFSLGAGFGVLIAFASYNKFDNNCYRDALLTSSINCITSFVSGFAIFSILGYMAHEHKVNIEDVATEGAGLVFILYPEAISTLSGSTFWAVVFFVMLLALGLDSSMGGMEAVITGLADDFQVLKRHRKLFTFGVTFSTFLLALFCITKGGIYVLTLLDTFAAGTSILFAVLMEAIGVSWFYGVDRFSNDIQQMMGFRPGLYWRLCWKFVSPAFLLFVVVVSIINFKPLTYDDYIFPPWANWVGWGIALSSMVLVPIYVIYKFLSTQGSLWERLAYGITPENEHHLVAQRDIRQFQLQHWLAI

As usually defined, the logD is lipophilicity at a set pH, counting ionised and neutral species. As usually defined, the pKi is the Ki on a negative log10 scale, so that one unit is a factor of ten. A low value points to a large Ki. Regarding `FCCc1ccccc1O[C@@H](c1ccccc1)[C@@H]1CNCCO1`, the Ratio Ki in the data set filed under Homo sapiens [1] is above 2000; in the data set listed under Homo sapiens [2], 137. For the same molecule, in data set [3], the logD came to 2. Besides, the negative-log Ki (pKi) was 8.50 in data set [4], below 5.22 in data set [5] and 6.37 in data set [6].

Regarding `Cc1ccccc1S[C@@H](c1ccccc1)[C@@H]1CNCCO1`, the values for the Ratio Ki in the data set listed under Homo sapiens [1] and in the data set listed under Homo sapiens [2] were 917 and 49, respectively. Moreover, the log distribution coefficient (logD) in data set [3] came to 2.47. Besides, the pKi in data set [4] is 9.52; in data set [5] it was 6.56; in data set [6] it was 7.83.
